This note sets out measurements from PMC11376197 (Chemical Science, 2024).

The term IC50 denotes the midpoint of a concentration-inhibition curve.

What all share (assay): Cell viability assay
The subject of assay [1] is MRC-5 (non-cancerous lung fibroblasts). In kind it is cell-based. Particulars: read-out: IC50 MRC-5; 96 h of incubation. An outline of the steps: (§1)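 Cell lines were exposed to test compounds for 96 h, with cisplatin as a reference. Complexes came from DMSO stocks and cisplatin from water stocks. Antiproliferative activity is expressed as IC50.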
For assay [2], the system named is OVCAR-3 (high-grade serous ovarian cancer cells). In kind it is cell-based, human. Particulars: read-out: IC50 OVCAR-3; 96 h of incubation. An outline of the steps: as §1
Assay [3] deals with HCT116 (colon cancer cells). The class given is cell-based, human. The following applies: read-out: IC50 HCT116; 96 h of incubation. The procedure, abridged: as §1
Assay [4] deals with A2780 (cisplatin-sensitive ovarian cancer cells). In kind it is cell-based, human. The following applies: read-out: IC50 A2780; 96 h of incubation. The procedure, abridged: as §1

Consider `N.N.[Cl][Pt][Cl]` [Cisplatin], for which the IC50 in assay [1] worked out at 2 ± 1 µM; in assay [2] it was 3.1 ± 0.2 µM; in assay [3] it was 7.9 ± 0.8 µM; in assay [4], 0.6 ± 0.2 µM.
